Assay results as given in PubChem BioAssay.
Activity calls are given as the source filed them.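 Rule for the calls, unless noted: active = inhibition of the reporter signal at or above 50%; inactive = inhibition below 50%.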

Experiments:
[1] = inhibitors of TNFa-induced NFkB p65 translocation, primary screen, imaging, HUVEC, MLSMR starter and 10KST1 sets (AID 438;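 active = inhibition above 20% together with a positive visual image hit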;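 note: compound added about 3h40 before a 20 min TNFalpha stimulation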;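 for inhibition: signal is the nuclear over cytoplasmic p65 intensity ratio per well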); details: HUVEC TNFa-induced p65 nuclear translocation; cell count: measured here: nuclei count (cytotoxicity indicator), at 2.08 µM; inhibition: at 2 µM, stronger effect = higher value, 0% TNFa-plus-vehicle, 100% no-TNFa wells
[2] = inhibitors of mutant huntingtin aggregation, primary screen, imaging, exon1htt(103Q)mCFP cells, high-content imaging (AID 483;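 active = visual image review flags a hit and inhibition of aggregation exceeds 20%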;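 note: compound exposure lasted 3 days before fixation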;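 for nuclei count: percent of the per-plate median nuclei count of sample wells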); details: exon1htt(103Q)mCFP cell line, aggregate imaging, at 2 µM; inhibition of aggregation: stronger effect = higher value; nuclei count: measured here: cell count, toxicity
[3] = inhibitors of E-selectin induction by TNFa, primary screen, imaging, HUVEC, immunofluorescence, MLSMR starter and 10KST1 sets (AID 487;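 active = visually confirmed hit in the image check and inhibition above 20%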;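 for inhibition: signal is fraction of cell area covered by stained E-selectin grains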;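 for nuclei count: 100% = median nuclei count of all wells on the same plate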); details: HUVEC TNFalpha-induced E-selectin immunofluorescence imaging, at 2 µM; inhibition: stronger effect = higher value; nuclei count: measured here: cell number, toxicity
[4] = molecular target: Voltage-gated potassium channel subunit beta-2 (Rattus norvegicus) (UniProt P62483); assay: KvBeta enzyme negative modulators, primary screen, biochemical, NADPH fluorescence (AID 622;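 active = fluorescence slope higher than the sample average by over 3 SD, cut at about -0.22 in these data, passing the limit was not always enough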;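 note: slope of raw intensity against log time taken from 70 to 1610 s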); details: recombinant KvBeta, 4-cyanobenzaldehyde reduction, at 10 µM, stronger effect = higher value
[5] = molecular target: Voltage-gated potassium channel subunit beta-2 (Rattus norvegicus) (UniProt P62483); assay: KvBeta positive modulators, primary screen, biochemical, NADPH fluorescence (AID 623;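 active = NADPH fluorescence slope more negative than the mean of all samples by about 3 SD, 99.7% confidence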;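 note: fluorescence intensity change per second fitted from 20 to 320 s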); details: Recombinant KvBeta, NADPH fluorescence decrease slope, 10 min; at 10 µM; stronger effect = lower value
[6] = molecular target: Muscarinic acetylcholine receptor M4 (Homo sapiens) (UniProt P08173); assay: compounds altering M4/GIRK thallium flux, either direction, primary screen, M4 allosteric agonist project, cell-based, HEK293 M4/GIRK, BTC-AM (AID 625;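 active = fluorescence slope after compound addition differing from the mean of all tested samples at 99.7% confidence, mostly higher but some lower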;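 note: thallium influx through GIRK channels coupled to M4 in HEK293 cells with BTC-AM dye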); details: at 10 µM, actives lie on both sides
How it was run: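 Material: HEK293 cells with M4 receptor and GIRK channels; Times: cells overnight at 37 °C, BTC-AM loading 1 h, reads 2 min total; Technique: kinetic BTC-AM fluorescence sampled at 1 Hz, 10 s pre-addition baseline; Read-out basis: slope over 15–24 s of trace normalized to starting intensity; Controls: carbachol positive, DMSO negative.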

[7] = inhibitors of Sendai virus-induced IRF3 signaling, primary screen, TLR/RLR signaling modifier project, cell-based, Sendai virus stimulus, luciferase, 10K MLSCN set (AID 602276;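 active = inhibition at or above 50% at 10 µM; inactive = inhibition below 50%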;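 note: firefly luciferase from ISG56 promoter only with Renilla not read in this screen; 0% = Sendai virus plus DMSO and 100% = medium plus DMSO without virus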); details: HEK293 RL24 IRF3 luciferase reporter, at 10 µM, stronger effect = higher value
[8] = inhibitors of poly I:C-induced TLR3 signaling, primary screen, cell-based, poly I:C stimulus, luciferase, 10K MLSCN set (AID 602277); details: HEK293-TLR3 RL24 IRF3 luciferase reporter, at 10 µM, stronger effect = higher value

Sequence of Voltage-gated potassium channel subunit beta-2 (Rattus norvegicus) (P62483 whole entry, looked up): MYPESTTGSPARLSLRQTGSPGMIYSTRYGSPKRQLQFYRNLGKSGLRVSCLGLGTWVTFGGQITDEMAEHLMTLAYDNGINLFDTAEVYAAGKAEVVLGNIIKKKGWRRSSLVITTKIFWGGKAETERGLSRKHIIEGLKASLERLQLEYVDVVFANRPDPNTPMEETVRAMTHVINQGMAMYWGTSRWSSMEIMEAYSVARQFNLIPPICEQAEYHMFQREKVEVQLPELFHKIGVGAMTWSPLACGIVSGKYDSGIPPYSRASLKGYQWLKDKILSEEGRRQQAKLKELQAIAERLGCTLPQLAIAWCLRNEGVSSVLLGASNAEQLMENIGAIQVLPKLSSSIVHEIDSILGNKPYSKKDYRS
Sequence of Muscarinic acetylcholine receptor M4 (Homo sapiens) (P08173 whole entry, looked up): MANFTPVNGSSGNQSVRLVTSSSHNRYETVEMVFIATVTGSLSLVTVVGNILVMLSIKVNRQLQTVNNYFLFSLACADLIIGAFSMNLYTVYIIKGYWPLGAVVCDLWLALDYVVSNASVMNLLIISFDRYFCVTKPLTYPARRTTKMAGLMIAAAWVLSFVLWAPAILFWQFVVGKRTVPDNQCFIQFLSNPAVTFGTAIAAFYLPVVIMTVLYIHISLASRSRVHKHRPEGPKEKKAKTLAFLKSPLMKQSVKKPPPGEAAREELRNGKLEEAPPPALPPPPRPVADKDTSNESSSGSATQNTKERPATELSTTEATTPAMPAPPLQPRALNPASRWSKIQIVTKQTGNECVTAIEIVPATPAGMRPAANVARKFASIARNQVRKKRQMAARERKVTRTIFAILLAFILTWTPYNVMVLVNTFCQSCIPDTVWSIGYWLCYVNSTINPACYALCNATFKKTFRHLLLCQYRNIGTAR

Compound | cell count [1] | inhibition [1] | inhibition of aggregation [2] | nuclei count [2] | inhibition [3] | nuclei count [3] | fluorescence slope [4] | NADPH fluorescence slope [5] | fluorescence slope [6] | inhibition [7] | inhibition [8]
Cc1ccc2cc(C#N)c(N3CCCC3)nc2c1C | 360 | 4.8% (inactive) | 10% (inactive) | 111% | -49.6% (inactive) | 110% | -0.195 (inactive) | -2.2e-05 (inactive) | 0.00646 (inactive) | 13.3% (inactive) | -29.1% (inactive)
COc1ccc(OC)c(N2Cc3cc(C)c(C)cc3C2)c1 | 561 | -3.1% (inactive) | 0.2% (inactive) | 79.6% | -8.6% (inactive) | 86.7% | -0.476 (inactive) | -6.9e-05 (inactive) | 0.00388 (inactive) | -3.86% (inactive) | -7.05% (inactive)
CCn1c(=O)cc(OCC(=O)Nc2cc(C)ccn2)c2ccccc21 | 300 | -0.6% (inactive) | -7.1% (inactive) | 101% | -11.5% (inactive) | 126% | -0.537 (inactive) | -5.7e-06 (inactive) | 0.00495 (inactive) | 13.4% (inactive) | 21.3% (inactive)
CCN(Cc1cc2cc(OC)ccc2[nH]c1=O)C(=O)Cc1ccc(OC)cc1 | 369 | 1.8% (inactive) | -11.9% (inactive) | 114% | -57.8% (inactive) | 124% | -0.549 (inactive) | -9.8e-05 (inactive) | 0.00319 (inactive) | 11.4% (inactive) | 5.34% (inactive)
COc1ccc2cc(C#N)c(NC(C)C)nc2c1 | 481 | 3.6% (inactive) | -25.6% (inactive) | 96.4% | -23.1% (inactive) | 108% | -0.495 (inactive) | -0.000141 (inactive) | 0.00581 (inactive) | 8% (inactive) | 23% (inactive)
COc1ccc(-c2cc(C(=O)Nc3ccc(C)cc3)no2)cc1 | 320 | -6.5% (inactive) | -11.2% (inactive) | 108% | -9.7% (inactive) | 103% | -0.323 (inactive) | -8.4e-07 (inactive) | 0.00844 (inactive) | -20.2% (inactive) | -32.3% (inactive)
O=C1CC(N2CCOCC2)C(=O)N1c1ccc2c(c1)OCO2 (centres undefined) | 459 | 7.5% (inactive) | -9.9% (inactive) | 105% | -175% (inactive) | 120% | -0.574 (inactive) | -3.1e-05 (inactive) | 0.00505 (inactive) | 4.21% (inactive) | 10.1% (inactive)
COCC(=O)NC(c1ccccc1)c1ccccc1 | 336 | 9.4% (inactive) | 4.5% (inactive) | 100% | -13.4% (inactive) | 122% | -0.561 (inactive) | -7e-05 (inactive) | 0.00683 (inactive) | 14.6% (inactive) | 19.5% (inactive)
C=CCn1c(SCC(=O)NCC2CCCO2)nnc1C1CCCCC1 (centres undefined) | 354 | -4.5% (inactive) | -6% (inactive) | 110% | -33% (inactive) | 113% | -0.573 (inactive) | -2.9e-05 (inactive) | 0.00592 (inactive) | 11.2% (inactive) | 17.5% (inactive)
